Legend:
[1] = Toxicity in mouse assessed as lethal dose; format: organism-based; conditions: in vivo
H2N2 subtype [2] = test: Antiviral activity against Influenza A virus (A/Japan/305/57(H2N2)) infected BALB/c mouse assessed as infection-induced weight loss at 20 mg/kg, ip administered once daily from day 4 to 10 post viral challenge measured on day 6 postinfection; format: functional, Influenza A virus (A/Japan/305/1957(H2N2)); conditions: route intraperitoneal
How it was run: (§1)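 Gemfibrozil in 100% propylene glycol, 10 µl/mouse i.p., once daily days 4–10 after virus exposure; vehicle-only controls on the same days. Mice weighed before infection, then daily days 4–12 inclusive; loss tracked against pre-infection weight.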

H2N2 subtype [3] = test: Antiviral activity against Influenza A virus (A/Japan/305/57(H2N2)) infected BALB/c mouse assessed as infection-induced weight loss at 60 mg/kg, ip administered once daily from day 4 to 10 post viral challenge measured on day 10 postinfection; format: functional, Influenza A virus (A/Japan/305/1957(H2N2)); conditions: route intraperitoneal; how it was run: as §1
Mus musculus [4] = test: Increase in survival of LPS-induced BALB/c mouse severe systemic infection model at 60 mg/kg, ip administered as single dose 1 hr before LPS challenge; format: functional; conditions: route intraperitoneal
How it was run: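 LPS (E. coli O111:B4) 30 mg/kg i.p.; single 60 mg/kg i.p. dose in propylene glycol given 1 h before LPS; vehicle-only controls. n = 20 per group, single experiment; survival followed 14 days; log rank test.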

H2N2 subtype [5] = test: Antiviral activity against Influenza A virus (A/Japan/305/57(H2N2)) infected BALB/c mouse assessed as infection-induced weight loss at 40 mg/kg, ip administered once daily from day 4 to 10 post viral challenge measured on day 6 postinfection; format: functional, Influenza A virus (A/Japan/305/1957(H2N2)); conditions: route intraperitoneal; how it was run: as §1
H2N2 subtype [6] = test: Antiviral activity against Influenza A virus (A/Japan/305/57(H2N2)) infected BALB/c mouse assessed as infection-induced weight loss at 60 mg/kg, ip administered once daily from day 4 to 10 post viral challenge measured on day 12 postinfection; format: functional, Influenza A virus (A/Japan/305/1957(H2N2)); conditions: route intraperitoneal; how it was run: as §1
H2N2 subtype [7] = test: Antiviral activity against Influenza A virus (A/Japan/305/57(H2N2)) infected BALB/c mouse assessed as mouse survival at 20 mg/kg, ip administered once daily from day 4 to 10 post viral challenge; format: functional, Influenza A virus (A/Japan/305/1957(H2N2)); conditions: 96 h, route intraperitoneal
How it was run: (§2)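 Propylene glycol vehicle, 10 µl/mouse i.p., once daily days 4–10 post-infection; vehicle controls. Survival followed 30 days. 20/40/60 mg/kg in one experiment (n = 9–10 per group); 60 mg/kg also pooled from four experiments (vehicle n = 50, drug n = 46). Log rank test on survival time; Cox proportional hazards model for hazard ratios.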

H2N2 subtype [8] = test: Antiviral activity against Influenza A virus (A/Japan/305/57(H2N2)) infected BALB/c mouse assessed as infection-induced weight loss at 60 mg/kg, ip administered once daily from day 4 to 10 post viral challenge measured on day 6 postinfection; format: functional, Influenza A virus (A/Japan/305/1957(H2N2)); conditions: route intraperitoneal; how it was run: as §1
H2N2 subtype [9] = test: Antiviral activity against Influenza A virus (A/Japan/305/57(H2N2)) infected BALB/c mouse assessed as infection-induced weight loss at 40 mg/kg, ip administered once daily from day 4 to 10 post viral challenge measured on day 8 postinfection; format: functional, Influenza A virus (A/Japan/305/1957(H2N2)); conditions: route intraperitoneal; how it was run: as §1
H2N2 subtype [10] = test: Antiviral activity against Influenza A virus (A/Japan/305/57(H2N2)) infected BALB/c mouse assessed as infection-induced weight loss at 20 mg/kg, ip administered once daily from day 4 to 10 post viral challenge measured on day 8 postinfection; format: functional, Influenza A virus (A/Japan/305/1957(H2N2)); conditions: route intraperitoneal; how it was run: as §1
Mus musculus [11] = test: Increase in survival of LPS-induced BALB/c mouse severe systemic infection model at 60 mg/kg, ip administered as single dose 2 hrs before LPS challenge; format: functional; conditions: route intraperitoneal
H2N2 subtype [12] = test: Antiviral activity against Influenza A virus (A/Japan/305/57(H2N2)) infected BALB/c mouse assessed as mouse survival at 60 mg/kg, ip administered once daily from day 4 to 10 post viral challenge; format: functional, Influenza A virus (A/Japan/305/1957(H2N2)); conditions: 96 h, route intraperitoneal; how it was run: as §2
H2N2 subtype [13] = test: Antiviral activity against Influenza A virus (A/Japan/305/57(H2N2)) infected BALB/c mouse assessed as infection-induced weight loss at 20 mg/kg, ip administered once daily from day 4 to 10 post viral challenge measured on day 12 postinfection; format: functional, Influenza A virus (A/Japan/305/1957(H2N2)); conditions: route intraperitoneal; how it was run: as §1
H2N2 subtype [14] = test: Antiviral activity against Influenza A virus (A/Japan/305/57(H2N2)) infected BALB/c mouse assessed as infection-induced weight loss at 40 mg/kg, ip administered once daily from day 4 to 10 post viral challenge measured on day 12 postinfection; format: functional, Influenza A virus (A/Japan/305/1957(H2N2)); conditions: route intraperitoneal; how it was run: as §1
H2N2 subtype [15] = test: Antiviral activity against Influenza A virus (A/Japan/305/57(H2N2)) infected BALB/c mouse assessed as infection-induced weight loss at 40 mg/kg, ip administered once daily from day 4 to 10 post viral challenge measured on day 10 postinfection; format: functional, Influenza A virus (A/Japan/305/1957(H2N2)); conditions: route intraperitoneal; how it was run: as §1
H2N2 subtype [16] = test: Antiviral activity against Influenza A virus (A/Japan/305/57(H2N2)) infected BALB/c mouse assessed as mouse survival at 40 mg/kg, ip administered once daily from day 4 to 10 post viral challenge; format: functional, Influenza A virus (A/Japan/305/1957(H2N2)); conditions: 96 h, route intraperitoneal; how it was run: as §2
H2N2 subtype [17] = test: Antiviral activity against Influenza A virus (A/Japan/305/57(H2N2)) infected BALB/c mouse assessed as infection-induced weight loss at 60 mg/kg, ip administered once daily from day 4 to 10 post viral challenge measured on day 8 postinfection; format: functional, Influenza A virus (A/Japan/305/1957(H2N2)); conditions: route intraperitoneal; how it was run: as §1
H2N2 subtype [18] = test: Antiviral activity against Influenza A virus (A/Japan/305/57(H2N2)) infected BALB/c mouse assessed as infection-induced weight loss at 20 mg/kg, ip administered once daily from day 4 to 10 post viral challenge measured on day 4 postinfection; format: functional, Influenza A virus (A/Japan/305/1957(H2N2)); conditions: route intraperitoneal; how it was run: as §1
H2N2 subtype [19] = test: Antiviral activity against Influenza A virus (A/Japan/305/57(H2N2)) infected BALB/c mouse assessed as infection-induced weight loss at 60 mg/kg, ip administered once daily from day 4 to 10 post viral challenge measured on day 4 postinfection; format: functional, Influenza A virus (A/Japan/305/1957(H2N2)); conditions: route intraperitoneal; how it was run: as §1
H2N2 subtype [20] = test: Antiviral activity against Influenza A virus (A/Japan/305/57(H2N2)) infected BALB/c mouse assessed as infection-induced weight loss at 40 mg/kg, ip administered once daily from day 4 to 10 post viral challenge measured on day 4 postinfection; format: functional, Influenza A virus (A/Japan/305/1957(H2N2)); conditions: route intraperitoneal; how it was run: as §1
H2N2 subtype [21] = test: Antiviral activity against Influenza A virus (A/Japan/305/57(H2N2)) infected BALB/c mouse assessed as infection-induced weight loss at 20 mg/kg, ip administered once daily from day 4 to 10 post viral challenge measured on day 10 postinfection; format: functional, Influenza A virus (A/Japan/305/1957(H2N2)); conditions: route intraperitoneal; how it was run: as §1

**Q.** For `Cc1ccc(C)c(OCCCC(C)(C)C(=O)O)c1` [GEMFIBROZIL], which LD50 [1] is on record?
**A.** Its LD50 is 3160 mg/kg.

**Q.** And the Activity (H2N2 subtype [2])?
**A.** Its Activity is 77.5%.

**Q.** And the Activity (H2N2 subtype [3])?
**A.** The Activity was 78%.

**Q.** What about the survival at 60 mg/kg (Mus musculus [4]) of the same compound?
**A.** Its survival at 60 mg/kg is 25%.

**Q.** And the Activity (H2N2 subtype [5])?
**A.** The Activity was 75.6%.

**Q.** What about the Activity (H2N2 subtype [6]) of the same compound?
**A.** The Activity was 81.8%.

**Q.** What about the survival at 20 mg/kg (H2N2 subtype [7]) of the same compound?
**A.** Its survival at 20 mg/kg is 30%.

**Q.** And the Activity (H2N2 subtype [8])?
**A.** Its Activity is 77.1%.

**Q.** And the Activity (H2N2 subtype [9])?
**A.** The Activity was 72.2%.

**Q.** And the Activity (H2N2 subtype [10])?
**A.** Its Activity is 75.1%.

**Q.** What about the survival at 60 mg/kg (Mus musculus [11]) of the same compound?
**A.** Its survival at 60 mg/kg is 10%.

**Q.** What about the survival at 60 mg/kg (H2N2 subtype [12]) of the same compound?
**A.** The survival at 60 mg/kg was 52%.

**Q.** What about the Activity (H2N2 subtype [13]) of the same compound?
**A.** The Activity was 79%.

**Q.** And the Activity (H2N2 subtype [14])?
**A.** The Activity was 77.1%.

**Q.** What about the Activity (H2N2 subtype [15]) of the same compound?
**A.** Its Activity is 73.4%.

**Q.** And the survival at 40 mg/kg (H2N2 subtype [16])?
**A.** The survival at 40 mg/kg was 44%.

**Q.** What about the Activity (H2N2 subtype [17]) of the same compound?
**A.** The Activity was 73.2%.

**Q.** And the Activity (H2N2 subtype [18])?
**A.** The Activity was 87.9%.

**Q.** What about the Activity (H2N2 subtype [19]) of the same compound?
**A.** Its Activity is 86.5%.

**Q.** And the Activity (H2N2 subtype [20])?
**A.** The Activity was 87%.

**Q.** And the Activity (H2N2 subtype [21])?
**A.** The Activity was 75.2%.
